Peptide text beside a SMILES is read from it.
Legend:
PDE4 (PKA site) = assay: PDE4 phosphorylation at the PKA site in striatal slices; type: cell-based, mouse
Outline: (§1)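 Acute mouse striatal slices, drug-treated, analysed by quantitative immunoblot. Phospho-specific signals normalized to the matching total-protein blot; loading normalized to β-actin, GAPDH and/or Coomassie. The PDE4 PKA-site antibody was an affinity-purified polyclonal, phosphorylation state-specific. Mean ± s.e.m.; t-test or ANOVA with Bonferroni post hoc.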

[1] = molecular target: PDE4B1 phosphorylation by Cdk5 (Homo sapiens, UniProt Q00535); assay: In vitro Cdk5-dependent phosphorylation of PDE4; type: biochemical, rat
PDE4B1 (PKA site) = assay: PKA-mediated PDE4 phosphorylation in PC12 cells; type: cell-based; conditions: FSK 10 µM, n = 8 reactions, WT vs S145A at 3 min *P = 0.0241, at 15 min ***P < 0.0001
mice = assay: Forced swim test; type: in vivo, mouse; conditions: infusion into NAc, two-trial FST, n = 5-7 (Supplementary Fig. 12c)
Outline: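 Bilateral stereotaxic infusion into NAc under isoflurane (AP +1.50 mm from bregma, ML ±1.4 mm, DV −3.90 mm), 1 µl per hemisphere of peptide (115 µM) or PKA inhibitor (45 µM). Testing followed 90 min after peptide or 45 min after inhibitor. Mice aged 10–12 weeks swam in a glass cylinder of 25°C water for 10 min, then 8 min 24 h later. Two researchers, blind to treatment, scored immobility at 2–6 min.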

cAMP in striatal slices = assay: cAMP level in striatal slices; type: cell-based, mouse
CREB (Ser133) = assay: Phospho-Ser133 CREB in striatal slices; type: cell-based, mouse; conditions: 50 µM roscovitine, n = 3-6
Outline: as §1

PDE = PDE activity in striatal lysates; type: biochemical, mouse; conditions: n = 4 slices
[2] = tested on: AMPA receptor subunit GluR1 (Ser845); assay: Phospho-Ser845 GluR1 in striatal slices; type: cell-based, mouse; conditions: 50 µM roscovitine, n = 3-6
Outline: (§2)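 Acute mouse striatal slices were exposed to test compound and analysed by quantitative immunoblotting. Phospho-specific signals were normalized to the corresponding total-protein blots, and loading to β-actin, GAPDH and/or coomassie staining. Values are mean ± s.e.m.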

synapsin (Ser9) = assay: Phospho-Ser9 synapsin in striatal slices; type: cell-based, mouse; conditions: 50 µM roscovitine, n = 3-6
Outline: as §1

DARPP-32 (Thr34) = assay: Phospho-Thr34 DARPP-32 in striatal slices; type: cell-based, mouse; conditions: 50 µM roscovitine, n = 3-6
Outline: as §2

humans = conditions: ref [35]–[37]; cited from earlier work
PDE4 = conditions: ref [35]–[37]; cited from earlier work
animals = conditions: ref [35]–[37]; cited from earlier work
NMDA receptor = NMDA receptor current, whole-cell recording in striatal neurons; type: cell-based, mouse; conditions: D-APV 50 µM; NMDA 100 µM; -70 mV

PDE4B1 phosphorylation by Cdk5, sequence (Q00535 whole entry): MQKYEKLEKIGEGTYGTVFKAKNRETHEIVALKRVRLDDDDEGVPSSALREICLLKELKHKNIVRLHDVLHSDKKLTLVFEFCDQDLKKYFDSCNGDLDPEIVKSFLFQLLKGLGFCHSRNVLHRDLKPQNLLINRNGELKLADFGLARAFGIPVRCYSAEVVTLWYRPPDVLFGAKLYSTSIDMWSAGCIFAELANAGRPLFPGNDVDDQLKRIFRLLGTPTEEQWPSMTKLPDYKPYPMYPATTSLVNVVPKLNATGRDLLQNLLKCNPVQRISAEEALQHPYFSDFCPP
PDE4B1 phosphorylation by Cdk5, sequence (Q15078 99-307 partner limits assumed): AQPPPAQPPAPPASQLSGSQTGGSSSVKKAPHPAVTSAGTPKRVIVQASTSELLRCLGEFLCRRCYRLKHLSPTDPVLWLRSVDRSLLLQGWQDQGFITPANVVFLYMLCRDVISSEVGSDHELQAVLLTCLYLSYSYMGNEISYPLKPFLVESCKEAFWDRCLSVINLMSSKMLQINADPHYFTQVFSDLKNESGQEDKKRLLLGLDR

Question: For `CCNC(=O)[C@H]1O[C@@H](n2cnc3c(N)nc(NCCc4ccc(CCC(=O)O)cc4)nc32)[C@H](O)[C@@H]1O` [CGS21680], which “PKA-mediated PDE4 phosphorylation in response to CGS21680” value (PDE4 (PKA site); 5 µM, 2 min, Cdk5 cKO striatum, n = 4 slices from 2 mice, WT CGS vs cKO CGS *P = 0.0354) is on record?
Answer: Loss of PKA-mediated PDE4 phosphorylation

Question: Which IC50 [1] does the source give for `CC[C@H](C)[C@H](NC(=O)[C@H](CCCCN)NC(=O)[C@@H](NC(=O)[C@H](CCC(N)=O)NC(=O)[C@@H](N)CCCNC(=N)N)[C@@H](C)CC)C(=O)N[C@@H](Cc1c[nH]c2ccccc12)C(=O)N[C@@H](Cc1ccccc1)C(=O)N[C@@H](CCC(N)=O)C(=O)N[C@@H](CC(N)=O)C(=O)N[C@@H](CCCNC(=N)N)C(=O)N[C@@H](CCCNC(=N)N)C(=O)N[C@@H](CCSC)C(=O)N[C@@H](CCCCN)C(=O)N[C@@H](Cc1c[nH]c2ccccc12)C(=O)N[C@@H](CCCCN)C(=O)N[C@@H](CCCCN)C(=O)N[C@@H](CCC(=O)O)C(=O)N[C@@H](CO)C(=O)N[C@@H](Cc1ccccc1)C(=O)N[C@@H](CC(C)C)C(=O)N[C@@H](Cc1ccc(O)cc1)C(=O)N[C@@H](CCCNC(=N)N)C(=O)N[C@@H](CO)C(=O)N[C@@H](CC(=O)O)C(=O)N[C@@H](CO)C(=O)N[C@@H](CC(=O)O)C(=O)N[C@@H](Cc1ccc(O)cc1)C(=O)N[C@@H](CC(=O)O)C(=O)N[C@@H](CC(C)C)C(=O)N[C@@H](CO)C(=O)N1CCC[C@H]1C(=O)N[C@@H](CCCCN)C(=O)N[C@@H](C)C(=O)N[C@@H](CCSC)C(=O)O` [PDE4-siP] (H-RQIKIWFQNRRMKWKKESFLYRSDSDYDLSPKAM-OH) here?
Answer: 13 µM

Question: Which results are given for `C=C[C@@]1(C)CC(=O)[C@]2(O)[C@@]3(C)[C@@H](O)CCC(C)(C)[C@@H]3[C@H](O)[C@H](OC(C)=O)[C@@]2(C)O1` [forskolin]?
Answer: PKA-mediated PDE4 phosphorylation after forskolin, S145A PDE4B1 versus WT (PDE4B1 (PKA site)): reduced PKA-mediated PDE4 phosphorylation; PDE4 phosphorylation by PKA (PDE4 (PKA site); striatal slices (Supplementary Fig. 1e)): increased PDE4 phosphorylation by PKA

Question: With “RRRRRRR- ESFLYRSDSDYDLSPKAM [poly-arginine tagged PDE4 peptide]” as the compound, how does the FST performance (mice) read?
Answer: analogical effect on FST performance

Question: Which cAMP level (cAMP in striatal slices; SKF81297 (1 µM, 10 min unless stated otherwise), n = 4 slices, **P = 0.0030) does the source give for `Oc1cc2c(c(Cl)c1O)CCNCC2c1ccccc1` (centres unmarked) [SKF81297] here?
Answer: increase cAMP to similar levels

Question: Which “PKA-dependent phosphorylation of CREB (Ser133)” value (CREB (Ser133)) does the source give for `CC[C@H](CO)Nc1nc(NCc2ccccc2)c2ncn(C(C)C)c2n1` [roscovitine] here?
Answer: induced PKA-dependent phosphorylation

Question: And the PDE activity (PDE; roscovitine 10 µM, *P = 0.011)?
Answer: attenuates PDE activity

Question: And the PDE activity (PDE; roscovitine 50 µM, **P = 0.0037)?
Answer: attenuates PDE activity

Question: And the “phosphorylation of GluR1 (Ser845)” value [2]?
Answer: increased phosphorylation

Question: And the cAMP level (cAMP in striatal slices; Ros, n = 3 slices, *P = 0.0216)?
Answer: increase cAMP to similar levels

Question: What about the “PKA-dependent phosphorylation of synapsin (Ser9)” value (synapsin (Ser9)) of the same compound?
Answer: induced PKA-dependent phosphorylation

Question: What about the “phosphorylation of DARPP-32 (Thr34)” value (DARPP-32 (Thr34)) of the same compound?
Answer: increased phosphorylation

Question: Which antidepressant activity (humans) does the source give for `COc1ccc(C2CNC(=O)C2)cc1OC1CCCC1` (centres unmarked) [rolipram, 4-[3-(cyclopenotoxyl)-4-methoxyphenyl]-2-pyrrolidone] here?
Answer: have antidepressant activity in humans

Question: What about the cAMP (PDE4) of the same compound?
Answer: elevate cAMP

Question: What about the “behavioral responses to stressors” value (animals) of the same compound?
Answer: affect behavioral responses to stressors in animals

Question: Which NMDA-evoked current (NMDA receptor) does the source give for `N[C@H](CCCP(=O)(O)O)C(=O)O` [D-APV] here?
Answer: blocked

Source: article PMC4519694 (Nature neuroscience, 2015)
